TAAR1 antag: human TAAR1 antagonists, primary screen, Fluo-8 calcium fluorescence, CHO RD-HGA16 cells | Trace amine-associated receptor 1 (Homo sapiens), Q96RJ0 | antagonist | inhibition, % at 3 µM | 360,000 tested, 1.5% active | AID 624466, 2012;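 active = inhibition above a per-plate cutoff, the mean inhibition of test compounds on that plate plus 3 SD, cut at about 49% in these data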
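System: CHO RD-HGA16 cells bearing hTAAR1. Reagent: EC80 β-phenethylamine stimulus. Schedule: seeding 17-24 h prior, 75-min 37 °C, 30-min RT dye loading. Signal: Fluo-8 intracellular calcium dye fluorescence, real-time kinetic reads. Read-out: % inhibition from peak post-agonist over basal fluorescence ratio. Benchmarks: vehicle wells and EC80 agonist wells. Replicates: n of 1.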
OX1R antag-1: OX1R (HCRTR1) antagonists, primary screen, fluorescence, CHO/OX1R cells, Fluo-8 calcium, orexin A; 330,000 tested, 0.43% active; Fluo-8 calcium fluorescence; Orexin/Hypocretin receptor type 1 (Homo sapiens), O43613; inhibition, % at 5 µM;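 active = inhibition above its plate's threshold, mean inhibition of all tested compounds on the plate plus 3 SD, cut at about 37% in these data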
Target sequence (O43613 whole entry, looked up): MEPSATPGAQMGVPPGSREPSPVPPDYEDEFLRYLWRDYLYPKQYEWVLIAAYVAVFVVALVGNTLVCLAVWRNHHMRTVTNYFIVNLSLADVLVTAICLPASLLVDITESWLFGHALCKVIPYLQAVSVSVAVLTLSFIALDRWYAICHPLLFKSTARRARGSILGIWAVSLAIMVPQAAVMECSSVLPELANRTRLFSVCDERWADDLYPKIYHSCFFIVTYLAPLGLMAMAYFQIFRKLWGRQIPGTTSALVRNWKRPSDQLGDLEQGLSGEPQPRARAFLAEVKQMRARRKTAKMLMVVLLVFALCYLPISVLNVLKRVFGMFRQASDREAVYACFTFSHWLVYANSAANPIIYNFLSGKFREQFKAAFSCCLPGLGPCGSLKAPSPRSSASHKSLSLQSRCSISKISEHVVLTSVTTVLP
CHO parental Ca: ATP-evoked calcium signal inhibitors, parental CHO, primary screen, counter-screen for OX1R antagonist project, cell-based, fluorescence, Fluo-8 calcium dye; parental CHO-K1, ATP-induced calcium, Fluo-8 fluorescence; inhibition, % at 5.6 µM; 330,000 tested, 0.63% active; AID 463079, 2010;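 active = inhibition above that plate's mean sample inhibition plus 3 SD, cut at about 26% in these data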
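Material: Parental CHO cells | Reagent: ATP | Compound dosing: Single nominal dose of 5.6 µM per compound | Detection: Intracellular calcium via Fluo-8 no-wash fluorescent dye | Read-out: % inhibition of ATP-induced calcium mobilization | Benchmarks: Low control ATP plus DMSO, high control DMSO only | Replicates: Singlicate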
GPR7 antag: GPR7 receptor antagonists, primary screen, cell-based, fluorescence, single concentration; GPR7-expressing cells, fluorescence antagonist assay; inhibition, % at 4.4 µM; Neuropeptides B/W receptor type 1 (Homo sapiens), P48145; 290,000 tested, 1.1% active; in the data active = inhibition above about 16%, passing the limit was not always enough;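 also: cells stimulated with the agonist NPW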
Target sequence (P48145 whole entry, looked up): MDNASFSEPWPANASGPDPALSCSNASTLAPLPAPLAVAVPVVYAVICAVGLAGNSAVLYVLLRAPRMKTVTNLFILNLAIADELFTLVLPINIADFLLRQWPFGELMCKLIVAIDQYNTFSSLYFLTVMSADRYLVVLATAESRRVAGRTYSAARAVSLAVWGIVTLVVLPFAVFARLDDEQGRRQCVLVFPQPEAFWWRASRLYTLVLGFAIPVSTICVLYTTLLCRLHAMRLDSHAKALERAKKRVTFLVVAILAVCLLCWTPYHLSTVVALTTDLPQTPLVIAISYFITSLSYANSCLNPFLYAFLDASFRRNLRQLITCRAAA
TAAR1 agonist: human TAAR1 agonists, primary screen, Fluo-8 calcium fluorescence, CHO RD-HGA16 cells; 360,000 tested, 0.99% active; Trace amine-associated receptor 1 (Homo sapiens), Q96RJ0; activation, % at 3 µM; vehicle wells 0%, saturating PEA agonist 100%;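 active = activation above the mean activation of all test compounds in the run plus 3 SD, cut at about 38% in these data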
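Repeats: no replicates (n 1) | Material: CHO-derived RD-HGA16 cells with stable Gα16 and human TAAR1 | Technique: Kinetic Fluo-8 calcium fluorescence | Schedule: 17-24 h seeding, 75 min 37 °C dye, 30 min RT | Evaluation: % activation from peak over basal fluorescence ratio, DMSO-to-PEA scaled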
OX1R antag-2: antagonists of human orexin 1 receptor (OX1R); Orexin/Hypocretin receptor type 1 (Homo sapiens), O43613; OX1R-expressing cells, FRET antagonist read-out; inhibition, % at 6.6 µM; 330,000 tested, 1.8% active; AID 485270, 2010; in the data active = inhibition mostly above about 38%, no sharp cut-off; inactive = mostly below about 40%
nonsel antag count: nonselective antagonists in TAAR1 counter-screen cells, counter-screen for hTAAR1 antagonist project, cell-based, fluorescence, calcium; shares compounds with TAAR1 antag; inhibition, % at 3 µM; counterscreen cell line, antagonist mode; 2,400 tested, 77% active; in the data active = inhibition above about 22%;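 also: CHO-Ga16 host cells stimulated with ATP at an EC80 level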
TAAR1 ant conf: human TAAR1 antagonists, retest of hits, confirmation, cell-based, fluorescence | shares compounds with TAAR1 antag | TAAR1-expressing cells, fluorescence antagonist read-out | inhibition, % at 3 µM | 2,400 tested, 40% active | AID 651785, 2012; in the data active = inhibition above about 49%;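 also: CHO-Ga16 host cells challenged with agonist PEA near its EC80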
Ga16 ag counter: calcium activation in Ga16-expressing cells, counter-screen for TAAR1 antagonist project, cell-based, fluorescence. shares compounds with TAAR1 antag. activation, % at 3 µM. agonist counterscreen. 2,400 tested, 18% active. AID 651953, 2012; in the data active = activation above about 12%
TAAR1 ag count: TAAR1 activation by candidate antagonists – cell-based, fluorescence, counter-screen for TAAR1 antagonist project; shares compounds with TAAR1 antag; hTAAR1 cell line, agonist mode; activation, % at 3 µM; 2,400 tested, 2% active; AID 651955, 2012; in the data active = activation above about 37%;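 also: CHO cells stably expressing TAAR1 with calcium dye readout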
Of the large screens only hits and unclear results are named; the others gave an inactive call (follow-up assays come after a bar, where shown). Most compounds without a hit are left out; they make up all but 4.5% or so of the library.

O=C(NCCCCC(NC(=O)c1ccccc1)C(=O)O)OCc1ccccc1 (stereo not drawn)	none (no result: OX1R antag-1, CHO parental Ca, GPR7 antag, OX1R antag-2)
CC(OC(=O)c1cnccn1)C(=O)Nc1nc(-c2cccc([N+](=O)[O-])c2)cs1 (stereo not drawn)	TAAR1 antag 52 (no result: GPR7 antag) | nonsel antag count 24 | TAAR1 ant conf inactive | Ga16 ag counter inactive | TAAR1 ag count inactive
CC(=O)c1cccc(NC(=O)CSc2ccc(-c3ccc4c(c3)OCO4)nn2)c1	TAAR1 antag 54 | nonsel antag count 27 | TAAR1 ant conf inactive | Ga16 ag counter inactive | TAAR1 ag count inactive
Cc1ccc(-c2nn(-c3cccc(F)c3)cc2CN2CCN(c3ccccn3)CC2)o1	none
COc1ccccc1CNC(=O)C(Cc1c[nH]c2ccccc12)NC(=O)OCc1ccccc1 (stereo not drawn)	TAAR1 antag 63 | nonsel antag count inactive | TAAR1 ant conf inactive | Ga16 ag counter inactive | TAAR1 ag count inactive
COc1ccc(OC)c(N(CC(=O)NCCSCc2ccc(C)cc2)S(C)(=O)=O)c1	none
CCc1ccc(C(=O)Cn2cnc3cc([N+](=O)[O-])ccc3c2=O)cc1	none
CC(C)(C)c1ccc(C(=O)N2CCC(=O)N([C@H](COCc3ccccc3)Cc3ccccc3)CC2)cc1	TAAR1 antag 71 (no result: OX1R antag-1, CHO parental Ca, GPR7 antag, OX1R antag-2) | nonsel antag count 27 | TAAR1 ant conf 50 | Ga16 ag counter inactive | TAAR1 ag count inactive
O=C(CCNC(=O)c1ccc([N+](=O)[O-])cc1)NCc1ccccc1	none (no result: OX1R antag-1, CHO parental Ca, GPR7 antag, OX1R antag-2)
Cc1ccccc1Cn1cccc1/C=C1/C(=N)N2C=CSC2=NC1=O	TAAR1 antag 62 | nonsel antag count 32 | TAAR1 ant conf inactive | Ga16 ag counter inactive | TAAR1 ag count inactive
COc1ccc(CN(C)CC(=O)Nc2cccc(S(=O)(=O)N3CCCC3)c2)cc1F	TAAR1 antag 64 (no result: GPR7 antag) | nonsel antag count inactive | TAAR1 ant conf inactive | Ga16 ag counter inactive | TAAR1 ag count inactive
COc1ccc(-c2ccc(SCC(=O)Nc3cccc(C(C)=O)c3)nn2)cc1OC	TAAR1 antag 53 | nonsel antag count 24 | TAAR1 ant conf inactive | Ga16 ag counter inactive | TAAR1 ag count inactive
COc1ccc(C2=NOC(C(=O)N3CCN(c4ccccc4OC)CC3)C2)cc1 (stereo not drawn)	TAAR1 antag 51 | nonsel antag count inactive | TAAR1 ant conf inactive | Ga16 ag counter inactive | TAAR1 ag count inactive
CCN=C1SC(C(=O)Nc2cccc(Br)c2)CC(=O)N1CC (stereo not drawn)	TAAR1 antag 75 | nonsel antag count 37 | TAAR1 ant conf 63 | Ga16 ag counter inactive | TAAR1 ag count inactive
CCOC(=O)N1CCc2c(sc(N)c2C#N)C1	none
CN(C(=S)Nc1ccc(SC(F)F)cc1)C(c1ccccc1)c1ccccc1	none
CC(=O)c1ccccc1OCc1ccc(S(=O)(=O)Cc2ccccc2)cc1	TAAR1 antag 74 | nonsel antag count 30 | TAAR1 ant conf inactive | Ga16 ag counter inactive | TAAR1 ag count inactive
CC1=CC2C3C(=O)N(c4ccccc4)C(=O)C3C1C(=O)C2(O)C(C)C (stereo not drawn)	none (no result: OX1R antag-1, CHO parental Ca, GPR7 antag, OX1R antag-2)
CC1(C(=O)NS(=O)(=O)c2ccc(Cl)cc2)CCN1C(=O)CCc1ccccc1 (stereo not drawn)	none (no result: OX1R antag-1, CHO parental Ca, GPR7 antag, OX1R antag-2)
CC(=O)n1cc([C@@H]2C=C(C(=O)N3CCN(Cc4ccccc4)CC3)O[C@H](OCc3ccc(CO)cc3)C2)c2ccccc21	TAAR1 antag 52.1 | nonsel antag count inactive | TAAR1 ant conf inactive | Ga16 ag counter inactive | TAAR1 ag count inactive
CCOc1ccccc1N1CC(C(=O)N(Cc2nnc(-c3ccccc3Cl)o2)C2CC2)CC1=O (stereo not drawn)	none (no result: GPR7 antag)
CCc1ccccc1NC(=O)C1CC(c2ccc(OC)cc2)=NO1 (stereo not drawn)	TAAR1 antag 103 | nonsel antag count inactive | TAAR1 ant conf inactive | Ga16 ag counter inactive | TAAR1 ag count inactive
CCOC(=O)c1cc2c(=O)n3cccc(C)c3nc2n(Cc2ccco2)c1=NC(=O)c1cccnc1	none (no result: OX1R antag-1, CHO parental Ca, OX1R antag-2)
Cc1noc(C)c1S(=O)(=O)Nc1ccc2c(c1)C(=O)N([C@H](C)CO)C[C@H](C)[C@@H](CN(C)S(=O)(=O)c1ccc(F)cc1)O2	none (no result: GPR7 antag)
Cc1ccc(-c2nn(-c3cccc(F)c3)cc2CNCc2cccnc2)o1	TAAR1 antag 66 | nonsel antag count 31 | TAAR1 ant conf inactive | Ga16 ag counter inactive | TAAR1 ag count inactive
CCCCN(C)c1c(C)nc2ccc(C(=O)Nc3cc(-c4ccccc4)ccc3OC)cn12	none (no result: OX1R antag-1, CHO parental Ca, GPR7 antag, OX1R antag-2)
COc1ccc(-c2coc3c(C(=O)Nc4cccc(C(C)=O)c4)cccc23)c(C)c1	TAAR1 antag 57 (no result: OX1R antag-1, CHO parental Ca, GPR7 antag, OX1R antag-2) | nonsel antag count 31 | TAAR1 ant conf inactive | Ga16 ag counter inactive | TAAR1 ag count inactive
COC(=O)c1cc2c(c3c4cc(F)ccc4n(C(=O)c4ccccc4)c13)C(=O)N(Cc1ccco1)C2	TAAR1 antag 68.1 (no result: OX1R antag-1, CHO parental Ca, GPR7 antag, OX1R antag-2) | nonsel antag count 26.0 | TAAR1 ant conf inactive | Ga16 ag counter inactive | TAAR1 ag count inactive
COc1ccccc1N(C)S(=O)(=O)c1ccc(C(=O)OC(C)C(=O)NCc2ccc3c(c2)OCO3)cc1 (stereo not drawn)	TAAR1 antag 55.8 | nonsel antag count 35.6 | TAAR1 ant conf 55.9 | Ga16 ag counter 11.7 | TAAR1 ag count inactive
C[C@H]1Cn2cnc(C(=O)Nc3ccc(CNC(=O)OC(C)(C)C)cc3)c2C(=O)N1	none (no result: OX1R antag-1, CHO parental Ca, GPR7 antag, OX1R antag-2)
C[C@@H]1CCCCO[C@@H](CN(C)C(=O)Nc2ccc(C(F)(F)F)cc2)[C@@H](C)CN([C@H](C)CO)C(=O)c2cc(NS(=O)(=O)c3ccc(Cl)cc3)ccc2O1	none (no result: OX1R antag-1, CHO parental Ca, GPR7 antag, OX1R antag-2)
O=C(NCCNC(=O)c1ccc(-c2cccc(Cl)c2)o1)c1cnccn1	none (no result: OX1R antag-1, CHO parental Ca, GPR7 antag, OX1R antag-2)
COc1ccc(NC(=O)C2Cc3c(-c4cccc(F)c4)ccnc3O2)cc1 (stereo not drawn)	none (no result: OX1R antag-1, CHO parental Ca, GPR7 antag, OX1R antag-2)
COc1cccc(NC(=O)CN(C)C(=O)Cc2c(C)nc3ccccc3c2C)c1	none (no result: GPR7 antag)
CCN(CC(=O)NCc1ccc(Cl)cc1)S(=O)(=O)c1ccc(F)cc1	none
Cc1ccc([C@@H]2CC(=O)[C@@H]3CN(S(=O)(=O)c4ccc(C)cc4)[C@H](c4ccc(Cl)cc4)C[C@@H]3N2S(=O)(=O)c2ccc(C)cc2)cc1	none (no result: OX1R antag-1, CHO parental Ca, GPR7 antag, OX1R antag-2)
CCOC(=O)C1=C(COC(=O)Cc2ccccc2)NC(=O)NC1C (stereo not drawn)	none
Cc1nc(NCCCn2ccnc2)c2ccccc2n1	none
CC(C)N=C1SC(CC(=O)Nc2ccccc2)C(=O)N1C(C)C (stereo not drawn)	TAAR1 antag 57 | nonsel antag count 35 | TAAR1 ant conf inactive | Ga16 ag counter inactive | TAAR1 ag count inactive
